Test results as given in paper PMC7744997 (Clinical Infectious Diseases: An Official Publication of …, 2020).

Key:
[1] = Safety/tolerability: adverse events in RSV-infected infants; assay type: in vivo, human
Outline: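 Adverse events were recorded over 28 days in infants given oral drug or placebo once daily for 7 days. Events were graded with the DMID Pediatric Toxicity Tables (November 2007), and the investigator judged relatedness to study drug. Events causing rehospitalisation were counted as serious. Vital signs, ECGs and physical examination were also done.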

RSV [2] = conditions: healthy volunteers, 75–500 mg once daily for 7 days; cited from earlier work
RSV [3] = assay: RSV RNA viral load from nasal swabs by qRT-PCR in RSV-infected infants; assay type: in vivo, respiratory syncytial virus
Outline: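 Viral load was measured by quantitative real-time RT-PCR on midturbinate nasal swabs, taken over time during 7 days of once-daily oral dosing. After hospital discharge, no samples were taken until the day 7 visit. Results were expressed as median change from baseline.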

RSV infection = assay: Clinical course of RSV infection; assay type: in vivo, human; conditions: JNJ-8678 (combined)
Outline: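 Infants (>1 to ≤24 months, term-born, hospitalised ≤72 h before randomisation with PCR-confirmed RSV) got oral drug or placebo once daily for 7 days (4:1 randomisation) and were followed 28 days. Outcomes were hospital stay and time to clinical stability: the latest of end of supplemental oxygen, end of supplemental feeding, normal heart rate and normal respiratory rate. Times were shown as Kaplan-Meier curves. Clinician and caregivers completed PRESORS symptom questionnaires electronically.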

With `CS(=O)(=O)CCCn1c(Cn2c(=O)n(CC(F)(F)F)c3ccncc32)cc2cc(Cl)ccc21` [JNJ-53718678] the SAE bronchiolitis ([1]; 1/12, cohort 1b, mid-dose, 6 mg/kg QD) was 8%, the “Any AE” value ([1]; All cohorts, n=37) was 28 (76) no. (%) and the “Any AE possibly related to placebo/JNJ-53718678” value ([1]; All cohorts, n=37) was 11 (30) no. (%). For the same compound, the “Any AE probably related to placebo/JNJ-53718678” value ([1]; All cohorts, n=37) was 1 (3) no. (%), the “Any worst grade 1 or 2 AE” value ([1]; All cohorts, n=37) was 28 (76) no. (%) and the “Any worst grade 3 or 4 AE” value ([1]; All cohorts, n=37) was 1 (3) no. (%). For the same compound, the “Soft feces (AE)” value ([1]; All cohorts, n=37) was 7 (19) no. (%), the “URTI (AE)” value ([1]; All cohorts, n=37) was 8 (22) no. (%) and the “Vomiting (AE)” value ([1]; All cohorts, n=37) was 8 (22) no. (%). The “Serious AE” value ([1]; All cohorts, n=37, serious due to rehospitalization, not related to study drug) was 2 (5) no. (%), the “Any AE” value ([1]; High (cohorts 1d,2c,3c), n=9) was 7 (78) no. (%) and the “Any AE possibly related to placebo/JNJ-53718678” value ([1]; High (cohorts 1d,2c,3c), n=9) was 2 (22) no. (%). The “Any AE probably related to placebo/JNJ-53718678” value ([1]; High (cohorts 1d,2c,3c), n=9) was 0 no. (%), the “Any worst grade 1 or 2 AE” value ([1]; High (cohorts 1d,2c,3c), n=9) was 7 (78) no. (%) and the “Any worst grade 3 or 4 AE” value ([1]; High (cohorts 1d,2c,3c), n=9) was 0 no. (%). The “Serious AE” value ([1]; High (cohorts 1d,2c,3c), n=9) was 0 no. (%), the “Soft feces (AE)” value ([1]; High (cohorts 1d,2c,3c), n=9) was 0 no. (%) and the “URTI (AE)” value ([1]; High (cohorts 1d,2c,3c), n=9) was 3 (33) no. (%). The “Vomiting (AE)” value ([1]; High (cohorts 1d,2c,3c), n=9) was 4 (44) no. (%), the “Any AE” value ([1]; Low (cohorts 1a,2a,3a), n=12) was 9 (75) no. (%) and the “Any AE possibly related to placebo/JNJ-53718678” value ([1]; Low (cohorts 1a,2a,3a), n=12) was 3 (25) no. (%). For the same compound, the “Any AE probably related to placebo/JNJ-53718678” value ([1]; Low (cohorts 1a,2a,3a), n=12) was 0 no. (%), the “Any worst grade 1 or 2 AE” value ([1]; Low (cohorts 1a,2a,3a), n=12) was 9 (75) no. (%) and the “Any worst grade 3 or 4 AE” value ([1]; Low (cohorts 1a,2a,3a), n=12) was 0 no. (%). The “Soft feces (AE)” value ([1]; Low (cohorts 1a,2a,3a), n=12) was 2 (17) no. (%), the “URTI (AE)” value ([1]; Low (cohorts 1a,2a,3a), n=12) was 1 (8) no. (%) and the “Vomiting (AE)” value ([1]; Low (cohorts 1a,2a,3a), n=12) was 0 no. (%). The “Any AE” value ([1]; Mid (cohorts 1b,2b,3b), n=12) was 10 (83) no. (%), the “Any AE possibly related to placebo/JNJ-53718678” value ([1]; Mid (cohorts 1b,2b,3b), n=12) was 4 (33) no. (%) and the “Any AE probably related to placebo/JNJ-53718678” value ([1]; Mid (cohorts 1b,2b,3b), n=12) was 1 (8) no. (%). For the same compound, the “Any worst grade 1 or 2 AE” value ([1]; Mid (cohorts 1b,2b,3b), n=12) was 10 (83) no. (%), the “Any worst grade 3 or 4 AE” value ([1]; Mid (cohorts 1b,2b,3b), n=12) was 1 (8) no. (%) and the “Soft feces (AE)” value ([1]; Mid (cohorts 1b,2b,3b), n=12) was 3 (25) no. (%). For the same compound, the “URTI (AE)” value ([1]; Mid (cohorts 1b,2b,3b), n=12) was 4 (33) no. (%), the “Vomiting (AE)” value ([1]; Mid (cohorts 1b,2b,3b), n=12) was 3 (25) no. (%) and the “Any AE” value ([1]; Mid-high (cohort 1c), n=4) was 2 (50) no. (%). The “Any AE possibly related to placebo/JNJ-53718678” value ([1]; Mid-high (cohort 1c), n=4) was 2 (50) no. (%), the “Any AE probably related to placebo/JNJ-53718678” value ([1]; Mid-high (cohort 1c), n=4) was 0 no. (%) and the “Any worst grade 1 or 2 AE” value ([1]; Mid-high (cohort 1c), n=4) was 2 (50) no. (%). The “Any worst grade 3 or 4 AE” value ([1]; Mid-high (cohort 1c), n=4) was 0 no. (%), the “Serious AE” value ([1]; Mid-high (cohort 1c), n=4) was 0 no. (%) and the “Soft feces (AE)” value ([1]; Mid-high (cohort 1c), n=4) was 2 (50) no. (%). The “URTI (AE)” value ([1]; Mid-high (cohort 1c), n=4) was 0 no. (%), the “Vomiting (AE)” value ([1]; Mid-high (cohort 1c), n=4) was 1 (25) no. (%) and the “Patients with AEs considered at least possibly related to JNJ-8678” value ([1]; all JNJ-8678, 11/37) was 30%. For the same compound, the “Grade 3 AEs (bronchiolitis, reported as serious AE), number” value ([1]; all JNJ-8678, n=37) was 1, the “Tolerability in RSV-infected infants” value ([1]; oral, once daily for 7 days) was “well tolerated” and the “Deaths, grade 4 AEs, AEs leading to discontinuation” value ([1]; whole study) was “No deaths, grade 4 AEs, or AEs leading to study discontinuation or permanent discontinuation of study drug were reported”. For the same compound, the “Effect on viral load and clinical disease severity” value (RSV [2]) was “substantially reduced both viral load and clinical disease severity”, the “Dose-response relationship for antiviral effects” value (RSV [3]; across JNJ-8678 dose levels) was “no clear dose-response relationship was observed” and the “Reduction in viral load compared with placebo” value (RSV [3]; all doses combined) was “greater reduction in viral load with JNJ-8678 than placebo”. The “Median RSV viral load change from baseline” value (RSV [3]; by day 3, all JNJ-8678 doses combined) was −1.98 log10 copies/mL, the “Median time to clinical stability following the start of study treatment” value (RSV infection; placebo 56.7 hours) was 47.4 h and the “Median length of hospital stay” value (RSV infection; placebo 77.5 hours) was 77.7 h. For the same compound, the “Time after which all patients were clinically stable” value (RSV infection; placebo 121.1 hours) was 123.5 h and the “Maximum length of hospital stay observed” value (RSV infection; placebo 144.5 hours) was 150.4 h.
